Assay [1] concerns Syrian golden hamster. In words: Induction of reverse cholestrol transport in high fat diet-induced dyslipidemia Syrian Golden hamster model assessed as increase in ApoA mRNA expression in liver at 100 mg/kg, po administered for 1 week by qRT-PCR analysis. Conditions: Mesocricetus auratus. It counts as functional, organism-based.
Assay [2] is filed under the species Mus musculus. Put plainly: Activation of Wnt3a/beta-catenin in mouse 3T3L1 cells assessed as down-regulation of C/EBPalpha mRNA expression at 20 uM by qRT-PCR analysis. The class given is cell-based. The method, boiled down:
(§1)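 3T3-L1 cells differentiated with IBMX/dexamethasone/insulin media with or without 20 µM compound over the differentiation period. RNA extracted with TRIZOL, 500 ng reverse-transcribed to cDNA, then quantitative real-time PCR. Three independent experiments run in triplicate, mean ± SD, one-way ANOVA with Bonferroni posttest.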

Assay [3] relates to Syrian golden hamster. Put plainly: Induction of reverse cholestrol transport in high fat diet-induced dyslipidemia Syrian Golden hamster model assessed as reduction in eWAT to body weight ratio at 100 mg/kg, po administered for 1 week. It counts as functional, organism-based. Conditions: Mesocricetus auratus. Summed up: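 Male Syrian Golden hamsters on 45% kCal HFD, dosed 100 mg/kg p.o. in 0.5% NaCMC for one week, 4 per group. Food intake and body weight recorded daily. At the end, animals were saline-perfused and liver and eWAT were excised and weighed. Paraffin sections stained with H&E and imaged at 20x.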

Assay [4] has as its system Syrian golden hamster. In words: Induction of reverse cholestrol transport in high fat diet-induced dyslipidemia Syrian Golden hamster model assessed as decrease in CETP mRNA expression in liver at 100 mg/kg, po administered for 1 week by qRT-PCR analysis. It counts as functional, organism-based. The conditions noted are these: Mesocricetus auratus.
For assay [5], the system named is Syrian golden hamster. In words: Induction of reverse cholestrol transport in high fat diet-induced dyslipidemia Syrian Golden hamster model assessed as reduction in hepatic lipid vacuoles hypertrophy at 100 mg/kg, po administered for 1 week by H and E staining based assay. The class given is functional, organism-based. The conditions noted are these: Mesocricetus auratus.

In assay [6] the test system is Syrian golden hamster. In words: Induction of reverse cholestrol transport in high fat diet-induced dyslipidemia Syrian Golden hamster model assessed as increase in HNF1alpha mRNA expression in liver at 100 mg/kg, po administered for 1 week by qRT-PCR analysis. It counts as functional, organism-based. The conditions noted are these: Mesocricetus auratus.
For assay [7], the species on record is Mus musculus. Put plainly: Activation of Wnt3a/beta-catenin in mouse 3T3L1 cells assessed as down-regulation of CDK4 expression at 20 uM after 16 to 24 hrs by Western blot analysis. It counts as cell-based. Summed up: (§2)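 3T3-L1 cells given MDI differentiation media (0.5 mM IBMX, 5 µg/ml insulin, 250 nM dexamethasone) with or without 20 µM compound. Proteins isolated at 16 and 24 h and probed by Western blot for CDK2, CDK4, CDK6, cyclin D1 and D3. Densitometry normalized to actin, n=3, mean ± SD, Student t test.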

Assay [8] relates to Syrian golden hamster. In words: Induction of reverse cholestrol transport in high fat diet-induced dyslipidemia Syrian Golden hamster model assessed as increase in ABCG8 mRNA expression in eWAT at 100 mg/kg, po administered for 1 week by qRT-PCR analysis. The class given is functional, organism-based. Conditions: Mesocricetus auratus.
The subject of assay [9] is 3T3-L1. In words: Induction of Wnt5b mRNA expression in mouse 3T3L1 cells at 20 uM by qRT-PCR analysis. The class given is functional, cell-based. Summed up:
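3T3-L1 cells induced with MDI differentiation medium with or without 20 µM. RNA isolated with TRIzol and 500 ng reverse-transcribed to cDNA for real-time PCR. n=3 with triplicates, mean ± SD; one-way ANOVA with Bonferroni post-test.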

The test system of a further assay is C3H 10T1/2. In words: Anti-adipogenic activity in mouse differentiated C3H10T1/2 cells assessed as reduction in lipid accumulation at 5 to 20 uM after 20 mins by Oil Red O absorbance method. The class given is functional, cell-based. The method, boiled down:
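C3H10T1/2 or human MSC differentiated with IBMX/insulin/dexamethasone media containing 5, 10 or 20 µM compound. Cells stained with Oil red O (0.36% in 60% isopropanol, 20 min), dye extracted with isopropanol, absorbance read at 492 nm. n=3, mean ± SD, Student t test against MDI group.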

In assay [10] the test system is 3T3-L1. Put plainly: Anti-adipogenic activity in mouse 3T3L1 cells assessed as inhibition of adipogenesis after 20 mins by Oil Red O staining based assay. The class given is functional, cell-based. Conditions: 3T3-L1, 20 min. Summed up:
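3T3-L1 preadipocytes differentiated with compound at 0.1, 1, 3, 10, 30, 100 and 300 µM. Oil red O absorbance read at 492 nm, concentrations log-transformed and fitted by non-linear regression to give IC50. Two to three independent experiments, mean ± SEM.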

For assay [11], the species on record is Mus musculus. In words: Activation of Wnt3a/beta-catenin in mouse 3T3L1 cells assessed as increase in CREB mRNA expression at 20 uM by qRT-PCR analysis. It counts as cell-based. The method, boiled down: as §1
The species entered for assay [12] is Mus musculus. Put plainly: Activation of Wnt3a/beta-catenin in differentiated mouse 3T3L1 cells assessed as upregulation of phosphorylated beta-catenin expression at 20 uM after 16 to 24 hrs by Western blot analysis. The method, boiled down:
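3T3-L1 preadipocytes grown to confluence in high-glucose DMEM/10% FBS, then given differentiation media (0.5 mM IBMX, 5 µg/ml insulin, 250 nM dexamethasone) with or without 20 µM compound. Protein isolated at set time points, lysed with protease/phosphatase inhibitors, BCA-quantified, resolved by 8–12% SDS-PAGE, immunoblotted with ECL detection. β-actin loading control, densitometry normalized to actin, n=3.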

The test system of assay [13] is Syrian golden hamster. Put plainly: Anti-adipogenic activity in high fat diet-induced dyslipidemia Syrian Golden hamster model assessed as decrease in PPARgamma levels in eWAT at 100 mg/kg, po administered for 1 week by Western blot analysis. It counts as functional, organism-based. The conditions noted are these: Mesocricetus auratus. Summed up:
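Male Syrian golden hamsters (8–10 wk, 100–120 g) fed 45% kcal HFD for 4 days, then dosed orally at 100 mg/kg in 0.5% NaCMC for one week, n=4 per group. Fenofibrate 100 mg/kg p.o. used as positive control. Epididymal WAT proteins Western blotted, three independent experiments.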

The species entered for assay [14] is Mus musculus. Put plainly: Activation of Wnt3a/beta-catenin in mouse 3T3L1 cells assessed as down-regulation of cyclinD expression at 20 uM after 16 to 24 hrs by Western blot analysis. It counts as cell-based. Summed up:
as §2

Assay [15] relates to 3T3-L1. In words: Cell cycle arrest in mouse 3T3L1 cells assessed as reduction in accumulation at S phase at 10 to 20 uM after 16 hrs by propidium iodide-staining based flow cytometry. The class given is functional. The method, boiled down: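 Confluent 3T3-L1 preadipocytes given differentiation medium (0.5 mM IBMX, 5 µg/ml insulin, 250 nM dexamethasone) with 10 or 20 µM for 16 and 24 hr. Cells trypsinized, fixed in ice-cold 70% ethanol for 2 hr, stained with propidium iodide (40 µg/ml in RNase A buffer, 30 min, room temperature). Flow cytometry gave the fractions in G1, S and G2/M; three independent experiments.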

The species named for assay [16] is Mus musculus. Put plainly: Activation of Wnt3a/beta-catenin in mouse 3T3L1 cells assessed as down-regulation of CDK6 expression at 20 uM after 16 to 24 hrs by Western blot analysis. It counts as cell-based. The method, boiled down:
as §2

For assay [17], the system named is Syrian golden hamster. Put plainly: Induction of reverse cholestrol transport in high fat diet-induced dyslipidemia Syrian Golden hamster model assessed as increase in ABCG5 mRNA expression in eWAT at 100 mg/kg, po administered for 1 week by qRT-PCR analysis. The conditions noted are these: Mesocricetus auratus. It counts as functional, organism-based.
Assay [18] concerns Syrian golden hamster. Put plainly: Induction of reverse cholestrol transport in high fat diet-induced dyslipidemia Syrian Golden hamster model assessed as decrease in NPCL1 mRNA expression in liver at 100 mg/kg, po administered for 1 week by qRT-PCR analysis. Conditions: Mesocricetus auratus. The class given is functional, organism-based.

Active and inactive are the calls of the source. No cut-off for these calls is given here.

As to `Cc1ccc(S(=O)(=O)N(Cc2cn(Cc3cccc(F)c3F)nn2)Cc2cn(S(=O)(=O)c3ccc(C)cc3)c3ccccc23)cc1`, the outcome in the assay with Syrian golden hamster [1], in the assay filed under Mus musculus [2], in the assay with Syrian golden hamster [3], with Syrian golden hamster [4], in the assay on Syrian golden hamster [5] and in the assay on Syrian golden hamster [6] was Active. Besides, the outcome in the assay filed under Mus musculus [7], with Syrian golden hamster [8], in the assay with C3H 10T1/2, in the assay filed under Mus musculus [11], in the assay filed under Mus musculus [12] and in the assay on Syrian golden hamster [13] was Active. For the same compound, the outcome in the assay listed under Mus musculus [14], in the assay with 3T3-L1 [15], in the assay listed under Mus musculus [16], in the assay with Syrian golden hamster [17] and in the assay with Syrian golden hamster [18] was Active. For the same compound, the result with 3T3-L1 [9] was inactive. Further, the concentration for half-maximal inhibition (IC50) in the assay with 3T3-L1 [10] was determined as 1700 nM.

These data come from ChEMBL document CHEMBL4138193, “Novel indole and triazole based hybrid molecules exhibit potent anti-adipogenic and antidyslipidemic activity by activating Wnt3a/β-catenin pathway” (Eur J Med Chem, 2018).
